Test results reported in PubChem BioAssay AID588760 (Johns Hopkins Ion Channel Center, 2011).
Active and inactive are the calls of the source.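 Rule for the calls: active = fitted dose response curve and peak inhibition of the Kir2.1 potassium channel above 30% at some dose; inactive = no dose response or no inhibition at any dose.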

target: Inward rectifier potassium channel 2 (Mus musculus) (UniProt P35561); assay: off-target blockade of inward rectifier Kir2.1 – cell-based, FluxOR thallium flux, CRC round 3, selectivity assay for KCNK9 inhibitor project, SAR follow-up (AID 588760); details: Kir2.1-expressing cells, 20 min; series mostly up to 30 µM; thallium flux ratio, lower = inhibition: at the top concentration
Sequence (P35561 whole entry, looked up): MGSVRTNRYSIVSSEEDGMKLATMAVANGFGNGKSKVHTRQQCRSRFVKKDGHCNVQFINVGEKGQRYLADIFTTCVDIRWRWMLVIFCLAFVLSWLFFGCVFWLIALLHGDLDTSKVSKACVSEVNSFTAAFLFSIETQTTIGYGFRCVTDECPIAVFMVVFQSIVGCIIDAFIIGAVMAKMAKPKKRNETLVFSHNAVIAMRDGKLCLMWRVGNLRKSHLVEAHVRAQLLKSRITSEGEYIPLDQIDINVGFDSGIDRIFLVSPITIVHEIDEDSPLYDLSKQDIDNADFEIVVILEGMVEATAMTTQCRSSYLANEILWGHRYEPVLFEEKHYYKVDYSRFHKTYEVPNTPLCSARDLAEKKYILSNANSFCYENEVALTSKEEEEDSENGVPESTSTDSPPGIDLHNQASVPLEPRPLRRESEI
Outline: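 Assay system: FluxOR-loaded Kir2.1 HEK293 cells; Also added: K2SO4/Tl2SO4 stimulus; Replicates: at least duplicate measurements per concentration; Measured by: kinetic fluorescence of thallium-sensitive dye; Incubation: dye loading 90 min RT, compound 20 min RT pre-stimulus.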

Thallium flux ratio, lower = inhibition, inactive:
CC(C1CCCCC1)n1c(-c2ccco2)n[nH]c1=S (stereo unspecified) 1.24
CC(C1CC2CCC1C2)n1cnnc1-c1ccco1 (stereo unspecified) 1.88
CC(CC1CC2CCC1C2)n1c(-c2ccco2)n[nH]c1=S (stereo unspecified) 1.05
CC(C1CC2CCC1C2)n1c(SCC(=O)c2ccc(Cl)c(Cl)c2)nnc1-c1ccco1 (stereo unspecified) 1.98
COc1cccc(C(=O)CSc2nnc(-c3ccco3)n2C(C)C2CC3CCC2C3)c1 (stereo unspecified) 1.4
CC(C1CC2CCC1C2)n1c(-c2ccccn2)n[nH]c1=S (stereo unspecified) 1.72
S=c1[nH]nc(-c2ccco2)n1CC1CC2CCC1C2 (stereo unspecified) 1.13
CC(C1C2CCC1CC2)n1c(-c2ccco2)n[nH]c1=S (stereo unspecified) 1.4
CC(CCC1CCCC1)n1c(-c2ccco2)n[nH]c1=S (stereo unspecified) 1.18
CC(C1CC2CCC1C2)n1c(-c2cccc(N(C)C)c2)n[nH]c1=S (stereo unspecified) 1.34
CC(C1CC2CCC1C2)n1c(-c2ccco2)nnc1C(F)(F)F (stereo unspecified) 1.18
COc1ccc(C(=O)CSc2nnc(-c3ccco3)n2C(C)C2CC3CCC2C3)cc1OC (stereo unspecified) 1.32
CSc1nnc(-c2ccco2)n1C(C)C1CC2CCC1C2 (stereo unspecified) 0.744
C[C@@H](C1CCCCC1)n1c(-c2ccco2)n[nH]c1=S 1.59
CC(C1CC2CCC1C2)n1c(SC(F)F)nnc1-c1ccco1 (stereo unspecified) 0.755
S=c1[nH]nc(-c2ccco2)n1C1CC2CCC1C2 (stereo unspecified) 1.42
CC(C1CC2CCC1C2)n1c(-c2ccco2)n[nH]c1=O (stereo unspecified) 1.56
CC(C1CC2CCC1C2)n1c(SCC(=O)c2ccc3c(c2)OCO3)nnc1-c1ccco1 (stereo unspecified) 1.49
CC(c1cccc2ccccc12)n1c(-c2ccco2)n[nH]c1=S (stereo unspecified) 1.43
CC(C1CC2CCC1C2)N(C)C(=O)c1ccco1 (stereo unspecified) 1.97

outcome, inactive:
CC(C1CC2CCC1C2)n1c(-c2ccco2)n[nH]c1=S (stereo unspecified)
